GRIN3A LBD mod: NR3A (human) ligand-binding domain modulation | Tm shift relative to glycine control, % at 25 µM | actives 2.5% (n = 340,000) | AID 1259313 | NR3A LBD differential scanning fluorimetry, Tm shift; 0% = protein alone, 100% = glycine-bound protein;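 active = melting temperature shift of at least 10% of the positive control shift, at one fixed dose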
CHOP inh: CHOP inhibition in unfolded protein response; CHO-K1 CHOP-promoter luciferase, tunicamycin-induced, 15-18 h; inhibition, % at 10 µM; actives 3.8% (n = 220,000); AID 2732;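 active = compounds that reduced the stress-induced luciferase reporter signal by more than about 70% of percent inhibition, limit read from the data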;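 note: 0% = tunicamycin plus vehicle and 100% = wells without tunicamycin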
UPR XBP1 act: activators of adaptive arm of unfolded protein response (XBP1); CHO-XBP1 luciferase reporter, IRE1-XBP1 UPR activation, luminescence; percent of tunicamycin response, DMSO as zero; activation, % at 20 µM; actives 0.33% (n = 330,000); AID 463104;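 active = versus positive control, 20 µM dose yields 30% or more activation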;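 note: 100% = tunicamycin at 10 µg/mL and 0% = DMSO only wells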
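Signal: luciferase luminescence; Assay system: CHO-XBP1 luciferase reporter cells; Amount: one thousand reporter cells per well; Dosing: 20 µM single concentration, DMSO 1%; Benchmarks: high control tunicamycin 10 µg/mL final, low control DMSO vehicle only; Schedule: 6 h compound exposure at 37 °C, 5% CO2; Evaluation: percent activation relative to tunicamycin reference.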
aDG glyco act: increases alpha dystroglycan glycosylation | activation, % at 10 µM | AID 624168 | Pro5-aDG cells, alpha-DG glycosylation AlphaScreen (IIH6); 0% Pro5, 100% B10-LARGE cell signal | actives 0.22% (n = 360,000);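 active = activation of at least 8% versus controls, or a plate z-score of at least 8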;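 note: Pro5 are CHO cells carrying HIG-tagged alpha-DG that lacks glycosylation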
MPTP inh: blocks calcium-induced mitochondrial swelling | isolated mouse mitochondria, Ca2+ swelling absorbance, 30 min | inhibition, % at 10 µM | actives 1.4% (n = 360,000) | AID 602449;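 active = inhibition of 50% or more, scaled per plate between neutral and stimulator controls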;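 note: 0% = DMSO wells given calcium and 100% = 1 mM EGTA wells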
UPR CHOP act: activators of apoptotic arm of unfolded protein response (CHOP); activation, % at 10 µM; AID 449763; CHO-CHOP luciferase reporter, UPR activation, luminescence; percent of tunicamycin response over DMSO baseline; actives 0.34% (n = 330,000);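 active = at 10 µM dose, activation of 40% or more, normalized to positive control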;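 note: 100% = tunicamycin at 10 µg/mL and 0% = DMSO alone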
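Evaluation: % reporter activation, DMSO baseline versus tunicamycin full activation; System: CHO-CHOP luciferase reporter cell line; Input: 500 cells/well; Incubation: 6 h compound treatment, 37 °C; Measured by: Steady-Glo luciferase luminescence; Dosing: one dose, 10 µM in 0.5% DMSO; Buffer or medium: F12 medium, 10% FBS; Benchmarks: positive tunicamycin 10 µg/mL, negative DMSO alone.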
An asterisk follows results filed as active. Most compounds without a hit are left out; they make up all but 5.6% or so of the library.

Screening CCCC(=O)NCCc1c2n(c3ccc(OC)cc13)CCCc1ccccc1-2 returned CHOP inh -1.9.
Screening O=C(CNc1ccc(F)cc1)N/N=C/c1c(O)ccc2ccccc12 returned GRIN3A LBD mod 27.1*, UPR XBP1 act -4.3, aDG glyco act 0.1, MPTP inh 8.9 and UPR CHOP act -1.6.
Screening CCc1ccc(N=C2NC(=O)/C(=C/c3cc(OC)c(O)c(OC)c3)S2)cc1 returned GRIN3A LBD mod 2.8, UPR XBP1 act 12.9, aDG glyco act -0.1, MPTP inh 2.1 and UPR CHOP act 1.1.
For CN(C)C(=S)N=c1ssc(=S)n1Cc1cccnc1 the results were GRIN3A LBD mod 26.8*, aDG glyco act 0.0 and MPTP inh -0.8.
For Cc1ccc(C)c(NS(=O)(=O)c2ccc3c(c2)Cc2cc(S(=O)(=O)Nc4cc(C)ccc4C)ccc2-3)c1 the results were GRIN3A LBD mod 18.0*, CHOP inh 83.0*, aDG glyco act -0.5 and MPTP inh 0.4.
For O=c1oc2ccccc2cc1-c1cn2ccccc2n1 the results were GRIN3A LBD mod 0.9, CHOP inh 94.8*, UPR XBP1 act -9.8, aDG glyco act -0.3, MPTP inh -11.6 and UPR CHOP act -8.8.
For COc1ccc(NC(=O)c2cc3c(=O)n(C)c4ccccc4c3n2C)cc1OC the results were GRIN3A LBD mod -2.3, CHOP inh 50.0, UPR XBP1 act 2.8, aDG glyco act -0.4, MPTP inh -0.5 and UPR CHOP act 3.9.
O=C(CN(c1ccc(F)cc1)S(=O)(=O)c1ccccc1)NCCSC1CCCCC1 was read as GRIN3A LBD mod -14.7, CHOP inh 27.2, UPR XBP1 act -2.0, aDG glyco act 0.1, MPTP inh 3.0 and UPR CHOP act 1.7.
For O=C(N[C@@H](Cc1ccccc1)C(=O)NCc1ccc(F)cc1)C1CCNCC1 the results were GRIN3A LBD mod 1.6, UPR XBP1 act -5.9, aDG glyco act -0.2, MPTP inh -0.1 and UPR CHOP act -1.3.
`O=C(N/N=C\c1cccnc1)c1cc(-c2ccc(Cl)s2)[nH]n1` gave GRIN3A LBD mod 22.9*, CHOP inh -11.8, UPR XBP1 act -0.6, aDG glyco act -0.2, MPTP inh -1.7 and UPR CHOP act 1.4.
For CCOC(=O)c1cnc2ccc(OCC)cc2c1N1CCN(c2ccccc2OC)CC1 the results were GRIN3A LBD mod 3.9, CHOP inh 87.8*, UPR XBP1 act 0.2, aDG glyco act -0.4, MPTP inh 0.7 and UPR CHOP act 1.5.
For Cc1ccc2oc(=O)n(CCOc3ccccc3Cl)c2c1 the results were GRIN3A LBD mod -1.2, CHOP inh 92.7*, UPR XBP1 act 0.2, aDG glyco act -0.3, MPTP inh 0.3 and UPR CHOP act -0.5.
Screening O=C(CSCC(=O)NN=Cc1ccccc1O)NN=Cc1ccccc1O returned GRIN3A LBD mod 25.5*, aDG glyco act 0.5 and MPTP inh -1.9.
`C=CCC1(CC=C)CC(Cc2cnccn2)N(C(=O)OC(C)(C)C)C1` (stereo not given) gave aDG glyco act 0.1 and MPTP inh -0.7.
`S=C(NCc1ccco1)N1CCN(C(c2ccccc2)c2ccccc2)CC1` gave GRIN3A LBD mod -2.7, CHOP inh 71.8*, UPR XBP1 act -1.7, aDG glyco act 0.1, MPTP inh 3.0 and UPR CHOP act -1.9.
`COc1ccccc1C=NNc1ccc([N+](=O)[O-])cn1` gave GRIN3A LBD mod 1.8, aDG glyco act 0.2 and MPTP inh -0.1.
Screening CC(/C=C/c1ccc(N(C)C)cc1)=N/N=C1/NC(=O)CC(C(=O)Nc2ccc(Cl)cc2)S1 (stereo not given) returned GRIN3A LBD mod 27.2*, CHOP inh 71.3*, UPR XBP1 act -1.4, aDG glyco act -0.3, MPTP inh 2.9 and UPR CHOP act 1.3.
CCCCn1c(SCC(=O)Nc2ccc(NC(C)=O)cc2)nc2ccccc2c1=O was read as GRIN3A LBD mod 32.5*, UPR XBP1 act -4.6, aDG glyco act 0.0, MPTP inh 1.6 and UPR CHOP act 1.4.
Screening CC(=O)n1cc(/C=N/NC(=O)c2ccc(Cl)cc2)c2ccccc21 returned GRIN3A LBD mod 15.3*, UPR XBP1 act -0.9, aDG glyco act 0.0, MPTP inh -0.2 and UPR CHOP act 1.2.
`Cc1cc(=O)n2nc(N3CCCC(C(=O)NCCCN4C(C)CCCC4C)C3)sc2n1` (stereo not given) gave aDG glyco act 0.1 and MPTP inh -0.2.
CN(C)CC/C=C1/c2ccc(F)cc2Sc2ccc(Cl)cc21 was read as GRIN3A LBD mod -2.3, UPR XBP1 act 2.3, aDG glyco act 0.3, MPTP inh -5.5 and UPR CHOP act 2.1.
For COc1ccc(-c2nc(CN3CCCCC3c3nccn3C)c(C)o2)c(C)c1C (stereo not given) the results were GRIN3A LBD mod -1.0, CHOP inh -1.8, UPR XBP1 act -4.7, aDG glyco act 2.1, MPTP inh -4.1 and UPR CHOP act 1.2.
`CCc1cccc(CC)c1NC(=O)c1ccc(-n2cncn2)nc1` gave GRIN3A LBD mod 0.6, CHOP inh 5.9, UPR XBP1 act 3.0, aDG glyco act 0.6, MPTP inh -0.2 and UPR CHOP act 1.7.
COc1cc(/C=C(\C#N)C(=O)c2ccc(O)c(O)c2)cc(I)c1O was read as GRIN3A LBD mod 1.6, CHOP inh 85.7*, UPR XBP1 act -6.5, aDG glyco act -0.1, MPTP inh 2.8 and UPR CHOP act -0.2.
Screening CSc1cccc(NC(=O)CN(Cc2ccc(Cl)cc2)S(C)(=O)=O)c1 returned GRIN3A LBD mod -4.0, CHOP inh 93.1*, UPR XBP1 act -0.9, aDG glyco act 0.1, MPTP inh 0.1 and UPR CHOP act -0.8.
Screening Cc1cc(C)c2c3c(sc2n1)C1(CCSCC1)C(C#N)=C(N)O3 returned GRIN3A LBD mod 16.1*, CHOP inh 58.6, UPR XBP1 act 3.8, aDG glyco act -0.4, MPTP inh 2.1 and UPR CHOP act 0.7.
O=C(NCC(=O)N(c1ccc(F)cc1)C(C(=O)NC1CCCC1)c1cccnc1)c1cccs1 (stereo not given) was read as GRIN3A LBD mod -3.2, CHOP inh 18.0, UPR XBP1 act -3.2, aDG glyco act 0.0, MPTP inh -0.2 and UPR CHOP act 0.1.
